What was measured:
CYP1A1 [1] = test: Induction of CYP1A1 mRNA expression in rat hepatocytes at 10 uM by Taqman analysis relative to control; format: ADME, cell-based, Hepatocyte; conditions: read-out: FC
Rattus norvegicus [2] = test: Induction of CYP1A2 gene expression in rat hepatic microsomes at 30 to 100 mg/kg, po QD for 7 days; format: ADME, organism-based, Liver; conditions: 168 h
[3] = Intrinsic clearance in cynomolgus monkey liver microsomes by LC-MS/MS analysis; format: ADME, Macaca fascicularis
Method in brief: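 Liver microsomes were prepared from control and treated cynomolgus monkeys by differential centrifugation (10 000g, then 105 000g). Compound incubated at 37 °C in 50 mM potassium phosphate pH 7.4 with an NADPH-generating system. Samples taken at 0–30 min, quenched with solvent containing internal standard, and analysed by LC–MS/MS to derive intrinsic clearance.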

Cynomolgus monkey [4] = test: Induction of CYP1A1 gene expression in cynomolgus monkey liver at 30 mg/kg, po QD for 7 days by Taqman analysis; format: ADME, organism-based, Macaca fascicularis; conditions: in vivo, 168 h
Method in brief: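 Cynomolgus monkeys were dosed orally at 30 mg/kg daily. Hepatic CYP1A1 mRNA from treated livers was measured by Taqman and compared with vehicle-control animals.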

CYP1A2 [5] = test: Induction of CYP1A2 mRNA expression in human hepatocytes at 10 uM relative to control; format: ADME, cell-based, Hepatocyte; conditions: read-out: FC
Rattus norvegicus [6] = test: Induction of Ephx1 gene expression in po dosed rat hepatic microsomes administered po QD for 7 days; format: organism-based, Liver; conditions: 168 h
Method in brief: (§1)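 Rats dosed orally once daily for 7 days at 30–300 mg/kg/day, depending on compound. Hepatic AhR-panel gene mRNA (Cyp1a, Nqo1, Ephx1) measured and expressed as fold induction versus control animals.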

CYP1A1 [7] = test: Induction of CYP1A1 gene expression in rat hepatic microsomes at 30 to 100 mg/kg, po QD for 7 days; format: ADME, organism-based, Liver; conditions: read-out: FC
Rattus norvegicus [8] = test: Induction of Nqo1 gene expression in rat hepatic microsomes at 30 to 100 mg/kg, po QD for 7 days; format: organism-based, Liver; conditions: 168 h
CYP1A2 [9] = test: (§2) Induction of CYP1A2 mRNA expression in rat hepatocytes at 10 uM by Taqman analysis relative to control; format: ADME, cell-based, Hepatocyte; conditions: read-out: FC
Rattus norvegicus [10] = test: Induction of Nqo1 gene expression in po dosed rat hepatic microsomes administered po QD for 7 days; format: organism-based, Liver; conditions: 168 h; method in brief: as §1
CYP1A2 [11] = molecular target: T1, CYP1A2 (Homo sapiens, UniProt P05177); test: Induction of CYP1A2-mediated 7-ethoxyresorufin O-deethylase activity in human hepatocytes at 5 uM after 10 mins by fluorescence assay relative to control; format: ADME, cell-based, Hepatocyte; conditions: probe 7-ethoxyresorufin, read-out: FC
T1 sequence (P05177 whole entry): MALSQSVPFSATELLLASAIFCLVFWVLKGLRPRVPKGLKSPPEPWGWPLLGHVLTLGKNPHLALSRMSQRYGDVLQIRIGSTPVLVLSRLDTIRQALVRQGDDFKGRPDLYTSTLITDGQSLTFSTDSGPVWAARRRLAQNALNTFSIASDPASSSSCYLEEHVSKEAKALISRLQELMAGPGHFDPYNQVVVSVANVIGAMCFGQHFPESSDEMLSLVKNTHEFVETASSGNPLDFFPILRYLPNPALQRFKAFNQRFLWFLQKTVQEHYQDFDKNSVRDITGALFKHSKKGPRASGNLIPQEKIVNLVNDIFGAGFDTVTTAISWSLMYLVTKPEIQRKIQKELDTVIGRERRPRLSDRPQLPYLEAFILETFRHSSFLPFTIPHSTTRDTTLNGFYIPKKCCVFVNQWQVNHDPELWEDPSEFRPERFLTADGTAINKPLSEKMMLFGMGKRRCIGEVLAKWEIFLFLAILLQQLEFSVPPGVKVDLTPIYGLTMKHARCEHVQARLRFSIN
Method in brief: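 Human hepatocytes were treated for 48 h (re-dosed at 24 h), washed, then incubated with 0.5 μM ethoxyresorufin in serum-free medium for 10 min at 37 °C. Resorufin fluorescence read at Ex 530/Em 590 nm. Rate in fluorescence units/min expressed as fold over solvent control.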

Rattus norvegicus [12] = test: Induction of Ephx1 gene expression in rat hepatic microsomes at 30 to 100 mg/kg, po QD for 7 days; format: organism-based, Liver; conditions: 168 h
CYP1A2 [13] = test: Induction of CYP1A2 mRNA expression in rat hepatic microsomes at 30 mg/kg, po QD for 7 days relative to control; format: ADME, organism-based, Liver; conditions: read-out: FC
Method in brief: (§3)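 Male rats dosed orally once daily for 7 days. Hepatic mRNA measured by Taqman and expressed as fold induction versus control animals.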

Cynomolgus monkey [14] = test: Induction of CYP1A2 gene expression in cynomolgus monkey liver at 30 mg/kg, po QD for 7 days by Taqman analysis; format: ADME, organism-based, Macaca fascicularis; conditions: in vivo, 168 h
Method in brief: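 Cynomolgus monkeys dosed orally at 30 mg/kg daily for 7 days. Liver CYP1A2 mRNA measured by Taqman analysis in treated animals versus vehicle-control animals.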

Rattus norvegicus [15] = test: Induction of CYP1A2 gene expression in po dosed rat hepatic microsomes administered po QD for 7 days; format: ADME, organism-based, Liver; conditions: 168 h; method in brief: as §1
CYP1A1 [16] = test: Induction of CYP1A1 mRNA expression in rat hepatic microsomes at 30 mg/kg, po QD for 7 days relative to control; format: ADME, organism-based, Liver; conditions: read-out: FC; method in brief: as §3
Rattus norvegicus [17] = test: Induction of CYP1A1 gene expression in po dosed rat hepatic microsomes administered po QD for 7 days; format: ADME, organism-based, Liver; conditions: 168 h
Method in brief: (§4)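 Rats received oral doses daily for 7 days: 30 and 100 mg/kg, or 30, 100 and 300 mg/kg, depending on compound. Hepatic CYP1A1 mRNA was expressed as fold induction versus control animals.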

Hepatocyte = test: as §2; format: ADME, cell-based; conditions: 10 µM
CYP1A2 [18] = test: Induction of CYP1A2 mRNA expression in rat hepatic microsomes at 20 mg/kg, po QD for 4 days relative to control; format: ADME, organism-based, Liver; conditions: hepatic microsomes, read-out: FC
Method in brief: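 Male CD rats (226–325 g), n = 3, given test compound by oral gavage once daily for 4 days. Vehicle was 1% w/v methylcellulose aqueous suspension (3–6 mg/mL, 5 mL/kg); target dose 15–30 mg/kg. Liver from the left lateral lobe was put in RNALater, then TRIzol extraction and cDNA conversion; Cyp1a analysed on low-density arrays.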

CYP1A1 [19] = test: Induction of CYP1A1 mRNA expression in rat hepatic microsomes at 20 mg/kg, po QD for 4 days relative to control; format: ADME, organism-based, Liver; conditions: hepatic microsomes, read-out: FC
Method in brief: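 Male CD rats, n = 3, received the compound once daily by oral gavage for 4 days in 1% methylcellulose suspension at 5 mL/kg. At necropsy a left lateral liver lobe section was stored in RNALater on ice. Tissue was TRIzol-homogenized, RNA purified, DNased and converted to cDNA. Cyp1a1 was read on low density arrays and expressed relative to control.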

CYP1A1 [20] = test: Induction of CYP1A1 gene expression in rat hepatic microsomes at 30 to 300 mg/kg, po QD for 7 days; format: ADME, organism-based, Liver; conditions: read-out: FC; method in brief: as §4
Rattus norvegicus [21] = test: Induction of Ephx1 gene expression in rat hepatic microsomes at 30 to 300 mg/kg, po QD for 7 days; format: organism-based, Liver; conditions: 168 h; method in brief: as §1
Rattus norvegicus [22] = test: Induction of Nqo1 gene expression in rat hepatic microsomes at 30 to 300 mg/kg, po QD for 7 days; format: organism-based, Liver; conditions: 168 h; method in brief: as §1
Rattus norvegicus [23] = test: Induction of CYP1A2 gene expression in rat hepatic microsomes at 30 to 300 mg/kg, po QD for 7 days; format: ADME, organism-based, Liver; conditions: 168 h; method in brief: as §1

Row | SMILES | fold induction at 10 µM (CYP1A1 [1]) | fold induction at 10 µM (CYP1A2 [5]) | Activity (Rattus norvegicus [6]) | fold induction at 10 µM (CYP1A2 [9]) | Activity (Rattus norvegicus [10]) | fold induction at 10 min, 5 µM (CYP1A2 [11]) | fold induction at 168 h (CYP1A2 [13]) | Activity (Rattus norvegicus [15]) | fold induction at 168 h (CYP1A1 [16]) | Activity (Rattus norvegicus [17]) | also measured
1 | CC(C)Oc1ccc(-c2nc(-c3cccc4c3cnn4CCC(=O)O)no2)cc1Cl | < 1 | 45 | Dose-dependent effect | < 1 | Dose-dependent effect | 7.7 | 2 | Dose-dependent effect | 35 | Dose-dependent effect | Activity (Rattus norvegicus [2]): Toxic; CLint scaled [3]: 11 mL/min/g; Activity (Cynomolgus monkey [4]): Toxic; fold induction at 168 h (CYP1A1 [7]): 10000; Activity (Rattus norvegicus [8]): Toxic; Activity (Rattus norvegicus [12]): Toxic; Activity (Cynomolgus monkey [14]): Toxic
2 | CC(C)Oc1ncc(-c2nc(-c3cccc4c3OCCNC4CCCC(=O)O)no2)cc1Cl (stereo in doubt; 6) | 43 |  |  |  |  |  |  |  |  |  | fold change (FC) (Hepatocyte): 19; fold induction at 96 h (CYP1A2 [18]): 2; fold induction at 96 h (CYP1A1 [19]): 2
3 | CC(C)Oc1ccc(-c2nc(-c3cccc4c3OCCN(CCCC(=O)O)C4)no2)cc1Cl | 5 | 0.6 | Dose-dependent effect | 3 | Dose-dependent effect | 1.1 | 8 | Dose-dependent effect | 75 | Dose-dependent effect | fold induction at 168 h (CYP1A1 [20]): 10000; Activity (Rattus norvegicus [21]): Toxic; Activity (Rattus norvegicus [22]): Toxic; Activity (Rattus norvegicus [23]): Toxic

From ChEMBL document CHEMBL3627702, “Navigating CYP1A Induction and Arylhydrocarbon Receptor Agonism in Drug Discovery. A Case History with S1P1 Agonists” (J Med Chem, 2015)
